Experiments:
Type in all cases: functional
HCT-116 = assay: Cytotoxicity against human HCT116 cells assessed as cell growth at 100 nM after 48 hrs by sulforhodamine B assay; settings: HCT-116, 48 h, read-out: Activity
786-0 = assay: Cytotoxicity against human 786-0 cells assessed as cell growth at 10 uM after 48 hrs by sulforhodamine B assay; settings: 786-0, 48 h, read-out: Activity
[1] = Cytotoxicity against human […] cells assessed as cell growth at 10 uM after 48 hrs by sulforhodamine B assay; settings: read-out: Activity
HCC 2998 [2] = assay: Cytotoxicity against human HCC2998 cells assessed as cell growth at 1 uM after 48 hrs by sulforhodamine B assay; settings: HCC 2998, 48 h, read-out: Activity
DU-145 = assay: Cytotoxicity against human DU145 cells assessed as cell growth at 0.01 uM after 48 hrs by sulforhodamine B assay; settings: DU-145, 48 h, read-out: Activity
HCC 2998 [3] = assay: Growth inhibition of human HCC2998 cells after 48 hrs by sulforhodamine B assay; settings: HCC 2998, 48 h; for CC50: read-out: LC50 (the source's name)
Procedure, shortened: (§1)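 NCI 60-cell screen, five-dose mode. Cells grown in RPMI 1640 with 5% FBS and 2 mM L-glutamine and plated at 5000-40,000 cells/well according to doubling time. After 24 h preincubation, a Tz plate was TCA-fixed. Five concentrations (10-fold or 1/2 log dilutions) were applied for 48 h at 37 °C. SRB staining read at 515 nm. IC50 taken from [(Ti-Tz)/(C-Tz)]×100 = 50.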

[4] = Cytotoxicity against human […] cells assessed as cell growth at 10 uM; settings: read-out: Activity
Procedure, shortened: (§2)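 NCI-60 screen: cells grown in RPMI 1640 with 5% FBS and 2 mM L-glutamine, plated at 5000–40,000 cells/well according to doubling time, and preincubated 24 h at 37 °C, 5% CO2. The single 10 µM dose (DMSO stock) was added, then incubated 48 h. Cells were TCA-fixed and stained with 0.4% SRB, read at 515 nm, and growth % calculated against time-zero and control plates.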

PC-3 = assay: Cytotoxicity against human PC3 cells assessed as cell growth at 10 uM after 48 hrs by sulforhodamine B assay; settings: PC-3, 48 h, read-out: Activity
MCF7 [5] = assay: Cytotoxicity against human MCF7 cells assessed as cell growth at 100 nM after 48 hrs by sulforhodamine B assay; settings: MCF7, 48 h, read-out: Activity
ACHN = assay: Cytotoxicity against human ACHN cells assessed as cell growth at 0.01 uM after 48 hrs by sulforhodamine B assay; settings: read-out: Activity
MCF7 [6] = assay: Cytotoxicity against human MCF7 cells assessed as cell growth at 1 uM after 48 hrs by sulforhodamine B assay; settings: MCF7, 48 h, read-out: Activity
SK-MEL-28 [7] = assay: Cytotoxicity against human SK-MEL-28 cells assessed as cell growth at 1 uM after 48 hrs by sulforhodamine B assay; settings: SK-MEL-28, 48 h, read-out: Activity
KM12 = assay: Cytotoxicity against human KM12 cells assessed as cell growth at 10 uM; settings: read-out: Activity; procedure, shortened: as §2
CCRF-CEM = assay: Cytotoxicity against human CCRF-CEM cells assessed as cell growth at 10 uM; settings: read-out: Activity
Procedure, shortened: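 Single-dose NCI-60 screen at 10 µM. Cells were grown in RPMI 1640 with 5% FBS and 2 mM L-glutamine, then treated for 48 h at 37 °C. Protein was measured by SRB staining with absorbance at 515 nm. Percentage growth was recorded, and inhibition percentage was calculated as 100 minus growth percentage.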

SK-MEL-28 [8] = assay: Growth inhibition of human SK-MEL-28 cells after 48 hrs by sulforhodamine B assay; settings: SK-MEL-28, 48 h; for CC50: read-out: LC50 (the source's name); procedure, shortened: as §1
UO-31 = assay: Cytotoxicity against human UO31 cells assessed as cell growth at 10 uM after 48 hrs by sulforhodamine B assay; settings: UO-31, 48 h, read-out: Activity
MCF7 [9] = assay: Cytotoxicity against human MCF7 cells assessed as cell growth at 10 uM after 48 hrs by sulforhodamine B assay; settings: MCF7, 48 h, read-out: Activity
SK-MEL-5 = assay: Cytotoxicity against human SK-MEL-5 cells assessed as cell growth at 1 uM after 48 hrs by sulforhodamine B assay; settings: SK-MEL-5, 48 h, read-out: Activity
NCI-H226 [10] = assay: Cytotoxicity against human NCI-H226 cells assessed as cell growth at 1 uM after 48 hrs by sulforhodamine B assay; settings: NCI-H226, 48 h, read-out: Activity
RXF 393 [11] = assay: Cytotoxicity against human RXF393 cells assessed as cell growth at 100 nM after 48 hrs by sulforhodamine B assay; settings: RXF 393, 48 h, read-out: Activity
MCF7 [12] = assay: Cytotoxicity against human MCF7 cells assessed as cell growth at 0.001 uM after 48 hrs by sulforhodamine B assay; settings: MCF7, 48 h, read-out: Activity
HCC 2998 [13] = assay: Cytotoxicity against human HCC2998 cells assessed as cell growth at 100 nM after 48 hrs by sulforhodamine B assay; settings: HCC 2998, 48 h, read-out: Activity
NCI-H226 [14] = assay: Cytotoxicity against human NCI-H226 cells assessed as cell growth at 10 uM after 48 hrs by sulforhodamine B assay; settings: NCI-H226, 48 h, read-out: Activity
SK-MEL-28 [15] = assay: Cytotoxicity against human SK-MEL-28 cells assessed as cell growth at 10 uM after 48 hrs by sulforhodamine B assay; settings: SK-MEL-28, 48 h, read-out: Activity
MDA-MB-435 = assay: Cytotoxicity against human MDA-MB-435 cells assessed as cell growth at 0.01 uM after 48 hrs by sulforhodamine B assay; settings: MDA-MB-435, 48 h, read-out: Activity
RXF 393 [16] = assay: Cytotoxicity against human RXF393 cells assessed as cell growth at 1 uM after 48 hrs by sulforhodamine B assay; settings: RXF 393, 48 h, read-out: Activity
RXF 393 [17] = assay: Growth inhibition of human RXF393 cells after 48 hrs by sulforhodamine B assay; settings: RXF 393, 48 h; procedure, shortened: as §1
SR [18] = assay: Cytotoxicity against human SR cells assessed as cell growth at 0.01 uM after 48 hrs by sulforhodamine B assay; settings: read-out: Activity
SF-295 = assay: Cytotoxicity against human SF295 cells assessed as cell growth at 100 nM after 48 hrs by sulforhodamine B assay; settings: SF-295, 48 h, read-out: Activity
SR [19] = assay: Cytotoxicity against human SR cells assessed as cell growth at 0.001 uM after 48 hrs by sulforhodamine B assay; settings: read-out: Activity
NCI-H226 [20] = assay: Cytotoxicity against human NCI-H226 cells assessed as cell growth at 0.01 uM after 48 hrs by sulforhodamine B assay; settings: NCI-H226, 48 h, read-out: Activity
RXF 393 [21] = assay: Cytotoxicity against human RXF393 cells assessed as cell growth at 0.001 uM after 48 hrs by sulforhodamine B assay; settings: RXF 393, 48 h, read-out: Activity
CAKI-1 = assay: Cytotoxicity against human Caki1 cells assessed as cell growth at 1 uM after 48 hrs by sulforhodamine B assay; settings: CAKI-1, 48 h, read-out: Activity
RXF 393 [22] = assay: Cytotoxicity against human RXF393 cells assessed as cell growth at 10 uM after 48 hrs by sulforhodamine B assay; settings: RXF 393, 48 h, read-out: Activity
MCF7 [23] = assay: Growth inhibition of human MCF7 cells after 48 hrs by sulforhodamine B assay; settings: MCF7, 48 h; procedure, shortened: as §1

COc1cc(C)cc(-c2c(-c3ccnc(-c4ccc(C(C)=O)cc4)c3)cnn2CC#N)c1 gave a growth at 0.1 µM (HCT-116) of 73%, a growth at 10 µM (786-0) of 20% and a growth at 10 µM [1] of -1%. The growth at 1 µM (HCC 2998 [2]) was 2%, the growth at 0.01 µM (DU-145) was 100% and the GI50 (HCC 2998 [3]) was 3.41 µM. The TGI (HCC 2998 [3]) was > 100 µM, the CC50 (HCC 2998 [3]) was > 100 µM and the growth at 10 µM [4] was 67.6%. It also gave a growth at 10 µM (PC-3) of 27%, a growth at 0.1 µM (MCF7 [5]) of 86% and a growth at 0.01 µM (ACHN) of 96%. It also gave a growth at 1 µM (MCF7 [6]) of 16%, a growth at 1 µM (SK-MEL-28 [7]) of 44% and a growth at 10 µM (KM12) of 80.2%. The growth at 10 µM (CCRF-CEM) was 53.7%, the GI50 (SK-MEL-28 [8]) was 7.66 µM and the TGI (SK-MEL-28 [8]) was > 100 µM. The CC50 (SK-MEL-28 [8]) was > 100 µM, the growth at 10 µM (UO-31) was 15% and the growth at 10 µM (MCF7 [9]) was 17%. For the same compound, the growth at 1 µM (SK-MEL-5) was -37%, the growth at 1 µM (NCI-H226 [10]) was 34% and the growth at 0.1 µM (RXF 393 [11]) was 94%. For the same compound, the growth at 0.001 µM (MCF7 [12]) was 96%, the growth at 0.1 µM (HCC 2998 [13]) was 104% and the growth at 10 µM (NCI-H226 [14]) was 35%. It also gave a growth at 10 µM (SK-MEL-28 [15]) of 46%, a growth at 0.01 µM (MDA-MB-435) of 91% and a growth at 1 µM (RXF 393 [16]) of -27%. The GI50 (RXF 393 [17]) was 2.32 µM, the LC50 (concentration killing 50% of the starting cells) (RXF 393 [17]) was > 100 µM and the TGI (RXF 393 [17]) was 6.02 µM. The growth at 0.01 µM (SR [18]) was 95%, the growth at 0.1 µM (SF-295) was 85% and the growth at 0.001 µM (SR [19]) was 96%. For the same compound, the growth at 0.01 µM (NCI-H226 [20]) was 93%, the growth at 0.001 µM (RXF 393 [21]) was 86% and the growth at 1 µM (CAKI-1) was 29%. For the same compound, the growth at 10 µM (RXF 393 [22]) was -27%, the GI50 (MCF7 [23]) was 3.25 µM and the LC50 (MCF7 [23]) was > 100 µM. The TGI (MCF7 [23]) was > 100 µM.

Cc1cc(O)cc(-c2nn(CC#N)cc2-c2ccnc(-c3ccc(Oc4ccccc4)cc3)c2)c1 showed a growth at 0.1 µM (HCT-116) of 86%, a growth at 10 µM (786-0) of -93% and a growth at 10 µM [1] of -14%. For the same compound, the growth at 1 µM (HCC 2998 [2]) was -94%, the growth at 0.01 µM (DU-145) was 96% and the GI50 (HCC 2998 [3]) was 1.91 µM. The TGI (HCC 2998 [3]) was 3.39 µM, the CC50 (HCC 2998 [3]) was 6.02 µM and the growth at 10 µM (PC-3) was -60%. For the same compound, the growth at 0.1 µM (MCF7 [5]) was 95%, the growth at 0.01 µM (ACHN) was 95% and the growth at 1 µM (MCF7 [6]) was -34%. It also gave a growth at 1 µM (SK-MEL-28 [7]) of 30%, a growth at 10 µM (KM12) of 39.9% and a GI50 (SK-MEL-28 [8]) of 4.92 µM. It also gave a TGI (SK-MEL-28 [8]) of 17 µM, a CC50 (SK-MEL-28 [8]) of 41.4 µM and a growth at 10 µM (UO-31) of -81%. For the same compound, the growth at 10 µM (MCF7 [9]) was -82%, the growth at 1 µM (NCI-H226 [10]) was 6% and the growth at 0.1 µM (RXF 393 [11]) was 101%. For the same compound, the growth at 0.001 µM (MCF7 [12]) was 92%, the growth at 0.1 µM (HCC 2998 [13]) was 107% and the growth at 10 µM (NCI-H226 [14]) was -63%. It also gave a growth at 10 µM (SK-MEL-28 [15]) of -100%, a growth at 0.01 µM (MDA-MB-435) of 95% and a growth at 1 µM (RXF 393 [16]) of -58%. For the same compound, the GI50 (RXF 393 [17]) was 2.08 µM, the LC50 (concentration killing 50% of the starting cells) (RXF 393 [17]) was 8.92 µM and the TGI (RXF 393 [17]) was 4.31 µM. It also gave a growth at 0.01 µM (SR [18]) of 95%, a growth at 0.1 µM (SF-295) of 87% and a growth at 0.001 µM (SR [19]) of 94%. The growth at 0.01 µM (NCI-H226 [20]) was 89%, the growth at 0.001 µM (RXF 393 [21]) was 88% and the growth at 1 µM (CAKI-1) was -24%. It also gave a growth at 10 µM (RXF 393 [22]) of -87%, a GI50 (MCF7 [23]) of 2.23 µM and an LC50 (MCF7 [23]) of 21.9 µM. It also gave a TGI (MCF7 [23]) of 5.48 µM.

From ChEMBL document CHEMBL1165950, “Design and synthesis of new potent anticancer pyrazoles with high FLT3 kinase inhibitory selectivity” (Bioorg Med Chem, 2010)
